Source: ChEMBL document CHEMBL1165909, “Analgesic, anti-pyretic and DNA cleavage studies of novel pyrimidine derivatives of coumarin moiety” (Eur J Med Chem, 2010)

Key:
Rattus norvegicus [1] = test: Analgesic activity in albino Wistar rat assessed as reaction time required for tail flicking at 25 mg/kg, po after 90 mins by tail-flick method (reference value: 3.87 +/- 0.355 sec); assay type: functional
Rattus norvegicus [2] = test: Analgesic activity in albino Wistar rat assessed as reaction time required for tail flicking at 25 mg/kg, po after 30 mins by tail-flick method (reference value: 3.97 +/- 0.287 sec); assay type: functional
Rattus norvegicus [3] = test: Analgesic activity in albino Wistar rat assessed as reaction time required for tail flicking at 25 mg/kg, po after 60 mins by tail-flick method (reference value: 4 +/- 0.360 sec); assay type: functional
Rattus norvegicus [4] = test: Acute toxicity in albino Wistar rat assessed as intestine ulcerhaemorrhagic spots at up to 3 g/kg, po after 24 hrs; assay type: organism-based; details: in vivo, 3000 mg/kg
How it was run: (§1)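 Albino rats of either sex, groups of six, dosed from 100 up to 3000 mg kg^-1 body weight. Watched continuously for 8 h for signs such as altered motor activity, ataxia, tremors, convulsions, sedation and lacrimation. Killed at 24 h; stomach, intestine and liver inspected under magnifying lenses for ulcer-haemorrhagic spots.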

Rattus norvegicus [5] = test: Antipyretic activity against brewer's yeast-induced hyperthermia in albino Wistar rat assessed as change in rectal temperature at 100 mg/kg, po after 6 hrs (reference value: 33.44 +/- 0.18 degC); assay type: functional
Rattus norvegicus [6] = test: Acute toxicity in albino Wistar rat assessed as stomach ulcerhaemorrhagic spots at up to 3 g/kg, po after 24 hrs; assay type: organism-based; details: in vivo, 3000 mg/kg; how it was run: as §1
Rattus norvegicus [7] = test: Antipyretic activity against brewer's yeast-induced hyperthermia in albino Wistar rat assessed as change in rectal temperature at 100 mg/kg, po after 5 hrs (reference value: 34.36 +/- 0.14 degC); assay type: functional
Rattus norvegicus [8] = test: Antipyretic activity against brewer's yeast-induced hyperthermia in albino Wistar rat assessed as change in rectal temperature at 100 mg/kg, po after 1 hr (reference value: 33.78 +/- 0.18 degC); assay type: functional
Rattus norvegicus [9] = test: Acute toxicity in albino Wistar rat assessed as tremors at up to 3 g/kg, po after 24 hrs; assay type: organism-based; details: in vivo, 3000 mg/kg; how it was run: as §1
Rattus norvegicus [10] = test: Acute toxicity in albino Wistar rat assessed as mortality at up to 3 g/kg, po after 24 hrs; assay type: organism-based; details: in vivo, 3000 mg/kg; how it was run: as §1
Rattus norvegicus [11] = test: Acute toxicity in albino Wistar rat assessed as ulceration at up to 3 g/kg, po after 24 hrs; assay type: organism-based; details: in vivo, 3000 mg/kg; how it was run: as §1
Rattus norvegicus [12] = test: Acute toxicity in albino Wistar rat assessed as convulsion at up to 3 g/kg, po after 24 hrs; assay type: organism-based; details: in vivo, 3000 mg/kg; how it was run: as §1
Rattus norvegicus [13] = test: Antipyretic activity against brewer's yeast-induced hyperthermia in albino Wistar rat assessed as change in rectal temperature at 100 mg/kg, po after 3 hrs (reference value: 32.80 +/- 0.09 degC); assay type: functional
Rattus norvegicus [14] = test: Acute toxicity in albino Wistar rat assessed as sedation at up to 3 g/kg, po after 24 hrs; assay type: organism-based; details: in vivo, 3000 mg/kg; how it was run: as §1
Rattus norvegicus [15] = test: Acute toxicity in albino Wistar rat assessed as haemorrhagic spots at up to 3 g/kg, po after 24 hrs; assay type: organism-based; details: in vivo, 3000 mg/kg; how it was run: as §1

Cc1c(N(C)CS(=O)(=O)[O-])c(=O)n(-c2ccccc2)n1C.[Na+] [DIPYRONE SODIUM]
Time (Rattus norvegicus [1]): 9.02 s | Time (Rattus norvegicus [2]): 5.77 s | Time (Rattus norvegicus [3]): 8.76 s

O=c1cc(COc2ccc(-c3cc(-c4ccccc4)nc(S)n3)cc2)c2cc(Cl)ccc2o1
Activity (Rattus norvegicus [4]): Non-toxic | Time (Rattus norvegicus [1]): 8.5 s | T (Rattus norvegicus [5]): 32.84 °C | Activity (Rattus norvegicus [6]): Non-toxic | T (Rattus norvegicus [7]): 32.84 °C | T (Rattus norvegicus [8]): 32.5 °C | Time (Rattus norvegicus [2]): 5.1 s | Activity (Rattus norvegicus [9]): Non-toxic | Activity (Rattus norvegicus [10]): Non-toxic | Activity (Rattus norvegicus [11]): Non-toxic | Activity (Rattus norvegicus [12]): Non-toxic | T (Rattus norvegicus [13]): 32.61 °C | Activity (Rattus norvegicus [14]): Non-toxic | Time (Rattus norvegicus [3]): 7.54 s | Activity (Rattus norvegicus [15]): Non-toxic

Nc1nc(-c2ccccc2)cc(-c2ccc(OCc3cc(=O)oc4ccc(Cl)cc34)cc2)n1
Activity (Rattus norvegicus [4]): Non-toxic | Time (Rattus norvegicus [1]): 7.1 s | T (Rattus norvegicus [5]): 32.54 °C | Activity (Rattus norvegicus [6]): Non-toxic | T (Rattus norvegicus [7]): 32.09 °C | T (Rattus norvegicus [8]): 32.74 °C | Time (Rattus norvegicus [2]): 5.02 s | Activity (Rattus norvegicus [9]): Non-toxic | Activity (Rattus norvegicus [10]): Non-toxic | Activity (Rattus norvegicus [11]): Non-toxic | Activity (Rattus norvegicus [12]): Non-toxic | T (Rattus norvegicus [13]): 32.45 °C | Activity (Rattus norvegicus [14]): Non-toxic | Time (Rattus norvegicus [3]): 7 s | Activity (Rattus norvegicus [15]): Non-toxic

Nc1nc(-c2ccccc2)cc(-c2ccc(OCc3cc(=O)oc4ccc5ccccc5c34)cc2)n1
Activity (Rattus norvegicus [4]): Non-toxic | Time (Rattus norvegicus [1]): 8 s | T (Rattus norvegicus [5]): 31.88 °C | Activity (Rattus norvegicus [6]): Non-toxic | T (Rattus norvegicus [7]): 32.22 °C | T (Rattus norvegicus [8]): 32.8 °C | Time (Rattus norvegicus [2]): 4 s | Activity (Rattus norvegicus [9]): Non-toxic | Activity (Rattus norvegicus [10]): Non-toxic | Activity (Rattus norvegicus [11]): Non-toxic | Activity (Rattus norvegicus [12]): Non-toxic | T (Rattus norvegicus [13]): 31.84 °C | Activity (Rattus norvegicus [14]): Non-toxic | Time (Rattus norvegicus [3]): 7.25 s | Activity (Rattus norvegicus [15]): Non-toxic

Nc1nc(-c2ccccc2)cc(-c2ccc(OCc3cc(=O)oc4c3ccc3ccccc34)cc2)n1
Activity (Rattus norvegicus [4]): Non-toxic | Time (Rattus norvegicus [1]): 5 s | T (Rattus norvegicus [5]): 32.09 °C | Activity (Rattus norvegicus [6]): Non-toxic | T (Rattus norvegicus [7]): 32.51 °C | T (Rattus norvegicus [8]): 32.68 °C | Time (Rattus norvegicus [2]): 4.04 s | Activity (Rattus norvegicus [9]): Non-toxic | Activity (Rattus norvegicus [10]): Non-toxic | Activity (Rattus norvegicus [11]): Non-toxic | Activity (Rattus norvegicus [12]): Non-toxic | T (Rattus norvegicus [13]): 31.4 °C | Activity (Rattus norvegicus [14]): Non-toxic | Time (Rattus norvegicus [3]): 4.75 s | Activity (Rattus norvegicus [15]): Non-toxic

Cc1ccc2oc(=O)cc(COc3ccc(-c4cc(-c5ccccc5)nc(S)n4)cc3)c2c1
Activity (Rattus norvegicus [4]): Non-toxic | Time (Rattus norvegicus [1]): 7.45 s | T (Rattus norvegicus [5]): 31.98 °C | Activity (Rattus norvegicus [6]): Non-toxic | T (Rattus norvegicus [7]): 32.8 °C | T (Rattus norvegicus [8]): 32.55 °C | Time (Rattus norvegicus [2]): 4.5 s | Activity (Rattus norvegicus [9]): Non-toxic | Activity (Rattus norvegicus [10]): Non-toxic | Activity (Rattus norvegicus [11]): Non-toxic | Activity (Rattus norvegicus [12]): Non-toxic | T (Rattus norvegicus [13]): 32.77 °C | Activity (Rattus norvegicus [14]): Non-toxic | Time (Rattus norvegicus [3]): 6.5 s | Activity (Rattus norvegicus [15]): Non-toxic

Cc1ccc2oc(=O)cc(COc3ccc(-c4cc(-c5ccccc5)nc(N)n4)cc3)c2c1
Activity (Rattus norvegicus [4]): Non-toxic | Time (Rattus norvegicus [1]): 7.25 s | T (Rattus norvegicus [5]): 33 °C | Activity (Rattus norvegicus [6]): Non-toxic | T (Rattus norvegicus [7]): 33.3 °C | T (Rattus norvegicus [8]): 32.66 °C | Time (Rattus norvegicus [2]): 4.75 s | Activity (Rattus norvegicus [9]): Non-toxic | Activity (Rattus norvegicus [10]): Non-toxic | Activity (Rattus norvegicus [11]): Non-toxic | Activity (Rattus norvegicus [12]): Non-toxic | T (Rattus norvegicus [13]): 31.68 °C | Activity (Rattus norvegicus [14]): Non-toxic | Time (Rattus norvegicus [3]): 6.75 s | Activity (Rattus norvegicus [15]): Non-toxic
